A selection: hits, their analogues and other compounds. The true share with any hit is near 1.4%.
CDK5 p35 inh: inhibitors of human CDK5/p35 kinase, primary screen, biochemical, single concentration. 0.01% of 330,000 active. Recombinant CDK5/p35, ADP-Glo luminescence, 60 min. Cyclin-dependent kinase 5 (Homo sapiens) + Cyclin-dependent kinase 5 activator 1 (Homo …. inhibition, % at 10 µM. AID 488839, 2010;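 active = highest replicate inhibition of at least 50% and at least 75% of replicates reaching 50%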;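 note: plate controls were DMSO neutral control for no effect and GW8510 at 10 µM for full effect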
Target sequence (Q00535 whole entry, looked up): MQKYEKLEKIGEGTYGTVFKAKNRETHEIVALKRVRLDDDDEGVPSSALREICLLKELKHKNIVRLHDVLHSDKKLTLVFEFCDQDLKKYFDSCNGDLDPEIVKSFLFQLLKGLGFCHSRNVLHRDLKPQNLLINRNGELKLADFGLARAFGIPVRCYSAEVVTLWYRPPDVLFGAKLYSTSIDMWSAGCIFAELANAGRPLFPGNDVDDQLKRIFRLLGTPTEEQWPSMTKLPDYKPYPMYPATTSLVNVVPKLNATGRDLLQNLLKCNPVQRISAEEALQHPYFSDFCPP
Target sequence (Q15078 whole entry, looked up): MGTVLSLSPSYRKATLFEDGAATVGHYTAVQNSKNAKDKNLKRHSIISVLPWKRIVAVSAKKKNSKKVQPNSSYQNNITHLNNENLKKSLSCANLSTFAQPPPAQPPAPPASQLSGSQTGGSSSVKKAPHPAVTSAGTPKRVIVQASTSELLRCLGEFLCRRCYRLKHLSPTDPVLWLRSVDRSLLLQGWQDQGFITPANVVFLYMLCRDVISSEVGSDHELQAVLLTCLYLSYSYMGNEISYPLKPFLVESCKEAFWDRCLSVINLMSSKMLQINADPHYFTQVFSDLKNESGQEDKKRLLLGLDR
PvdQ inh: P. aeruginosa PvdQ acylase inhibitors, primary screen, biochemical, fluorescence, plate reader and imaging, single point; AID 488965, 2010; purified PvdQ acylase; 0.063% of 340,000 active; inhibition, % at 10 µM; in the data active = inhibition above about 30%, passing the limit was not always enough;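 note: 0% = vehicle neutral wells and 100% = reference inhibitor wells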
Glyco luc inh: increase of ERlucT glycosylation luciferase signal, primary screen, N-linked glycosylation inhibitor project, D54 ERlucT cells, luminescence, set 2; D54 ERlucT glycosylation luciferase reporter, 24 h; percent of 100 nM tunicamycin response; reporter increase, % at 12.5 µM; 0.23% of 360,000 active; AID 588692, 2011;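 active = mean luciferase reporter signal, scaled so untreated is 0 and the glycosylation-blocking control 100, at or above a set limit in every replicate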;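 note: luciferase carries N-glycosylation sites so blocking glycosylation raises the light; 0% = median of neutral control wells and 100% = median of 100 nM tunicamycin wells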
CAL PDZ FP-1: CAL PDZ peptide-binding inhibitors, primary screen, biochemical, fluorescence polarization, Cer-tagged CAL PDZ, HTS | Golgi-associated PDZ and coiled-coil motif-containing protein (Homo sapiens), Q9HD26 | purified CAL PDZ, TMR-peptide fluorescence polarization, 1 h | inhibition, % at 20 µM | 0.02% of 330,000 active | AID 504414, 2011;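 active = highest replicate inhibition of at least 40%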;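 note: plate controls were DMSO neutral control wells for no effect and unlabeled competitor peptide control wells for full effect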
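material = purified tagged CAL PDZ domain construct (CerCALP) | compound dosing = 20 µM, one dose | times = 1 h at RT | measured by = fluorescence polarization from S- and P-plane intensities, G-factor corrected | read-out = inhibition from polarization loss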
CAL PDZ FP-2: untagged CAL PDZ binding inhibitors, primary screen, biochemical, fluorescence polarization, HTS; Golgi-associated PDZ and coiled-coil motif-containing protein (Homo sapiens), Q9HD26; purified CAL PDZ, TMR-peptide fluorescence polarization, 1 h; inhibition, % at 24.9 µM; 0.92% of 300,000 active; AID 602252, 2012;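 active = mean inhibition of at least 30% with at least half of replicates also reaching 30%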;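 note: 0% = DMSO neutral control and 100% = excess unlabeled competitor peptide PRC23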
Vif inh: HIV Vif self-association inhibitors, primary screen, imaging, HEK293T, single point. inhibition, % at 7.49 µM. HEK293T cells, Vif self-association by quenched fluorescence, 24 h. AID 602346, 2012. 0.35% of 340,000 active; in the data active = inhibition above about 50%, passing the limit was not always enough
Starred values were filed as active, the others as inactive.

How did Cc1nn(CC(=O)NC(=O)c2ccccc2)c(C)c1[N+](=O)[O-] do in these assays?
CDK5 p35 inh: 1; PvdQ inh: 7; Glyco luc inh: 2; CAL PDZ FP-1: -1; Vif inh: 54*

What do the screens show for `O=C1CCC/C(=N/NC(=O)c2ccc(NS(=O)(=O)c3cccs3)cc2)C1`?
CDK5 p35 inh: 1; PvdQ inh: 6; Glyco luc inh: 0; CAL PDZ FP-1: 2; CAL PDZ FP-2: -1; Vif inh: 52*

Results for COC(=O)c1c(SCC(=O)NC2CCCCC2)[nH]c2ccccc2c1=O ?
CDK5 p35 inh: -1; PvdQ inh: -2; Glyco luc inh: 0; CAL PDZ FP-1: -2; CAL PDZ FP-2: 31*; Vif inh: -9

What do the screens show for `CC(C)NC(=O)c1ccc(-c2ccc(F)c(F)c2)c2ccoc12`?
Glyco luc inh: -4; Vif inh: 3

What do the screens show for `CC1=C(/C=C/C(C)=C/C=C/C(C)=C\C(=O)O)C(C)(C)CCC1`?
CDK5 p35 inh: 2; PvdQ inh: -8; Glyco luc inh: 5; CAL PDZ FP-1: 0; CAL PDZ FP-2: -5; Vif inh: -1

Results for CC(=O)NC(=S)Nc1ccccc1F ?
CDK5 p35 inh: -1; PvdQ inh: -11; Glyco luc inh: -1; CAL PDZ FP-1: -2; CAL PDZ FP-2: -1; Vif inh: 58*

How did Cn1c(=O)c2sc3c(c2n(CC(=O)Nc2ccccc2)c1=O)COC(C)(C)C3 do in these assays?
CDK5 p35 inh: 1; PvdQ inh: -19; Glyco luc inh: 1; CAL PDZ FP-1: -1; CAL PDZ FP-2: 31*; Vif inh: 14

Results for CCn1cc(CNc2nc3nonc3nc2N2CCCCC2)cn1 ?
CDK5 p35 inh: -5; PvdQ inh: -11; Glyco luc inh: 2; CAL PDZ FP-1: -1; CAL PDZ FP-2: 72*; Vif inh: 7

What do the screens show for `CCCOc1ccc(C(=O)N/N=C/c2c[nH]c3ccc(Br)cc23)cc1`?
CDK5 p35 inh: 1; PvdQ inh: 12; Glyco luc inh: 2; CAL PDZ FP-1: -1; CAL PDZ FP-2: -4; Vif inh: inconclusive

What do the screens show for `COc1ccc(NC(=O)Cn2nnc(C(=O)Nc3ccccc3C)c2N)cc1`?
CDK5 p35 inh: -1; PvdQ inh: 9; Glyco luc inh: 0; CAL PDZ FP-1: -1; CAL PDZ FP-2: -3; Vif inh: 53*

How did Clc1ccc2nc3c4ccccc4cnn3c2c1 do in these assays?
CDK5 p35 inh: 1; PvdQ inh: 33*; Glyco luc inh: -7; CAL PDZ FP-1: -6; CAL PDZ FP-2: -7

What do the screens show for `Cc1onc(-c2ccccc2)c1C(=O)OCC(=O)c1ccc[nH]1`?
Glyco luc inh: 4; Vif inh: -1

What do the screens show for `COc1ccc(CCC(=O)Nc2cc(S(=O)(=O)N3CCCCC3)ccc2N(C)C)cc1`?
CDK5 p35 inh: 0; PvdQ inh: -15; Glyco luc inh: -1; CAL PDZ FP-1: 1; CAL PDZ FP-2: -1; Vif inh: 21

How did COc1cccc(C2NC(=O)NC(C)=C2C(=O)OCC2CCCCC2)c1 (stereo unspecified) do in these assays?
CDK5 p35 inh: 1; PvdQ inh: -12; Glyco luc inh: 2; CAL PDZ FP-1: 0; CAL PDZ FP-2: 4; Vif inh: -1

Results for COc1ccccc1NC(=O)Nc1ccnn1Cc1cccs1 ?
CDK5 p35 inh: -1; PvdQ inh: -6; Glyco luc inh: 1; CAL PDZ FP-1: -1; CAL PDZ FP-2: 57*; Vif inh: -3

How did CCN(C[C@H]1N[C@@](C)(C(=O)OC)[C@H]2C(=O)N(Cc3ccccc3)C(=O)[C@@H]12)C(=O)c1ccc(C)cc1 do in these assays?
CDK5 p35 inh: -1; PvdQ inh: -7; Glyco luc inh: 2; CAL PDZ FP-1: 0; CAL PDZ FP-2: 0; Vif inh: -9

Results for COc1cccc(C=Nc2cc(C(C)C)c(O)cc2C)c1O ?
CDK5 p35 inh: 0; PvdQ inh: 14; Glyco luc inh: 3; CAL PDZ FP-1: 0; CAL PDZ FP-2: -2; Vif inh: 1

What do the screens show for `COc1ccc(Cl)cc1NC(=O)Nc1cc(C)on1`?
CDK5 p35 inh: 2; PvdQ inh: -16; Glyco luc inh: 0; CAL PDZ FP-1: -4; CAL PDZ FP-2: -6; Vif inh: -2

What do the screens show for `O=C(O)c1ccc(C2Nc3ccccc3C(=O)N2Cc2ccccc2)cc1` (stereo unspecified)?
CDK5 p35 inh: 2; PvdQ inh: -17; Glyco luc inh: 2; CAL PDZ FP-1: 1; CAL PDZ FP-2: -4; Vif inh: 1

Results for Nc1ncnc2c1ncn2[C@@H]1O[C@H](C(=O)N2CCN(c3ccc(Cl)cn3)CC2)[C@@H](O)[C@H]1O ?
Glyco luc inh: 2; Vif inh: 0

Results for O=C(NNC(=O)c1cccs1)c1ccc(Cl)cc1 ?
CDK5 p35 inh: 0; PvdQ inh: -15; Glyco luc inh: 0; CAL PDZ FP-1: -1; CAL PDZ FP-2: -2; Vif inh: 10

What do the screens show for `COc1ccc(/C=N/n2c(-c3ccc(C)cc3)n[nH]c2=S)cc1OC`?
CDK5 p35 inh: 1; PvdQ inh: -7; Glyco luc inh: 3; CAL PDZ FP-1: -1; CAL PDZ FP-2: 3; Vif inh: 99*

How did O=[N+]([O-])c1nn(-c2ccccc2)n(O)c1=NCc1ccc2c(c1)OCO2 do in these assays?
CDK5 p35 inh: 2; PvdQ inh: 0; Glyco luc inh: 2; CAL PDZ FP-1: -1; CAL PDZ FP-2: -6; Vif inh: -1

How did CCCCNC(=O)c1onc(CSc2ccc(F)c(F)c2)c1C(=O)NCCCC do in these assays?
CDK5 p35 inh: 1; PvdQ inh: 2; Glyco luc inh: -3; CAL PDZ FP-1: 0; CAL PDZ FP-2: -3; Vif inh: -6

How did S=C(NCc1ccccc1)NNc1ccccc1 do in these assays?
CDK5 p35 inh: -1; PvdQ inh: -14; Glyco luc inh: -1; CAL PDZ FP-1: -1; CAL PDZ FP-2: 58*; Vif inh: -3
